# According to ChEMBL document CHEMBL5303300, “EUbOPEN Chemogenomics Library - Multiplex” (2023):
# Values joined by “and” are separate entries in the source; they are usually repeats but may differ in a detail not shown here. Identical values can stand only once.
# Test system: HEK-293T
# Experiment: Multiplex assay against HEK293T
# Format: toxicity, cell-based
# Settings: human, number of replicates 2
# Summary of the method: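 Values for tubulin, mitochondrial-mass and membrane-permeability phenotypes are per cents of cells with healthy nuclei. These cells were identified by CellPathfinder machine-learning gating of live cells that had been stained at seeding with Hoechst33342, BioTracker Green Microtubule Cytoskeleton Dye, MitoTracker Red and Annexin V Alexa Fluor 680 and imaged on a CQ1 microscope at 37°C and 5% CO2 after compound addition. The gating first set Hoechst high-intensity objects apart from normal cells, then split normal cells into healthy, pyknosed or fragmented nuclei, and pyknosed cells into mitotic or apoptotic.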
# [1] = 12 h, 1 µM, compound concentration 1 uM
# [2] = 12 h, 10 µM, compound concentration 10 uM
# [3] = 24 h, 1 µM, compound concentration 1 uM
# [4] = 24 h, 10 µM, compound concentration 10 uM
# [5] = 48 h, 1 µM, compound concentration 1 uM
# [6] = 48 h, 10 µM, compound concentration 10 uM
smiles,measurement,setting,value
COc1nc2ccc([C@@](O)(c3ccc(Cl)cc3)c3cncn3C)cc2c(Cl)c1Cc1ccc(-n2cccn2)cc1 [JNJ-53721590],Population Apoptotic (%),[1],43% and 52%
same,Population Fragmented Nuclei (%),[1],4% and 2%
same,Population Healthy Nuclei (%),[1],81%
same,Population Hoechst High Intensity Objects (%),[1],7%
same,Population Membrane Permeable-Phenotype (%),[1],4% and 5%
same,Population Mitochondria Different-Phenotype (%),[1],26%
same,Population Mitotic Cells (%),[1],56% and 47%
same,Population Normal (%),[1],92%
same,Population Pyknosed Nuclei (%),[1],13% and 15%
same,Population Tubulin-Different-Phenotype (%),[1],74% and 70%
same,Total Cell Count,[1],675 and 403
same,Population Apoptotic (%),[2],41% and 64%
same,Population Fragmented Nuclei (%),[2],2%
same,Population Healthy Nuclei (%),[2],88%
same,Population Hoechst High Intensity Objects (%),[2],6%
same,Population Membrane Permeable-Phenotype (%),[2],21% and 12%
same,Population Mitochondria Different-Phenotype (%),[2],24%
same,Population Mitotic Cells (%),[2],58% and 35%
same,Population Normal (%),[2],93%
same,Population Pyknosed Nuclei (%),[2],9% and 8%
same,Population Tubulin-Different-Phenotype (%),[2],94%
same,Total Cell Count,[2],831 and 720
same,Population Apoptotic (%),[3],42% and 54%
same,Population Fragmented Nuclei (%),[3],6% and 3%
same,Population Healthy Nuclei (%),[3],84% and 87%
same,Population Hoechst High Intensity Objects (%),[3],8% and 7%
same,Population Membrane Permeable-Phenotype (%),[3],4% and 1%
same,Population Mitochondria Different-Phenotype (%),[3],11% and 15%
same,Population Mitotic Cells (%),[3],57% and 45%
same,Population Normal (%),[3],91% and 92%
same,Population Pyknosed Nuclei (%),[3],8%
same,Population Tubulin-Different-Phenotype (%),[3],57% and 53%
same,Total Cell Count,[3],1025 and 592
same,Population Apoptotic (%),[4],37% and 57%
same,Population Fragmented Nuclei (%),[4],2% and 1%
same,Population Healthy Nuclei (%),[4],87% and 84%
same,Population Hoechst High Intensity Objects (%),[4],5% and 8%
same,Population Membrane Permeable-Phenotype (%),[4],16% and 11%
same,Population Mitochondria Different-Phenotype (%),[4],19% and 23%
same,Population Mitotic Cells (%),[4],62% and 42%
same,Population Normal (%),[4],94% and 91%
same,Population Pyknosed Nuclei (%),[4],9% and 13%
same,Population Tubulin-Different-Phenotype (%),[4],95% and 96%
same,Total Cell Count,[4],856 and 731
same,Population Apoptotic (%),[5],18% and 38%
same,Population Fragmented Nuclei (%),[5],10% and 8%
same,Population Healthy Nuclei (%),[5],86% and 85%
same,Population Hoechst High Intensity Objects (%),[5],8% and 11%
same,Population Membrane Permeable-Phenotype (%),[5],5% and 2%
same,Population Mitochondria Different-Phenotype (%),[5],2% and 7%
same,Population Mitotic Cells (%),[5],81% and 61%
same,Population Normal (%),[5],91% and 88%
same,Population Pyknosed Nuclei (%),[5],3% and 6%
same,Population Tubulin-Different-Phenotype (%),[5],37% and 39%
same,Total Cell Count,[5],2031 and 1111
same,Population Apoptotic (%),[6],40% and 52%
same,Population Fragmented Nuclei (%),[6],5% and 6%
same,Population Healthy Nuclei (%),[6],90% and 87%
same,Population Hoechst High Intensity Objects (%),[6],10% and 12%
same,Population Membrane Permeable-Phenotype (%),[6],28% and 21%
same,Population Mitochondria Different-Phenotype (%),[6],3% and 4%
same,Population Mitotic Cells (%),[6],60% and 47%
same,Population Normal (%),[6],89% and 87%
same,Population Pyknosed Nuclei (%),[6],4% and 5%
same,Population Tubulin-Different-Phenotype (%),[6],93% and 95%
same,Total Cell Count,[6],993 and 855
CCn1ccc(Nc2ncc3c(n2)-c2c(nn(C)c2-c2ccc(-c4cnn(C)c4)cc2Cl)CC3)n1,Population Apoptotic (%),[1],31% and 47%
same,Population Fragmented Nuclei (%),[1],3%
same,Population Healthy Nuclei (%),[1],87% and 84%
same,Population Hoechst High Intensity Objects (%),[1],14% and 10%
same,Population Membrane Permeable-Phenotype (%),[1],1% and 0%
same,Population Mitochondria Different-Phenotype (%),[1],44% and 42%
same,Population Mitotic Cells (%),[1],68% and 52%
same,Population Normal (%),[1],85% and 89%
same,Population Pyknosed Nuclei (%),[1],8% and 12%
same,Population Tubulin-Different-Phenotype (%),[1],84% and 81%
same,Total Cell Count,[1],429 and 424
same,Population Apoptotic (%),[2],76% and 63%
same,Population Fragmented Nuclei (%),[2],4% and 9%
same,Population Healthy Nuclei (%),[2],86% and 80%
same,Population Hoechst High Intensity Objects (%),[2],11%
same,Population Membrane Permeable-Phenotype (%),[2],3% and 0%
same,Population Mitochondria Different-Phenotype (%),[2],58% and 68%
same,Population Mitotic Cells (%),[2],24% and 36%
same,Population Normal (%),[2],88%
same,Population Pyknosed Nuclei (%),[2],8% and 10%
same,Population Tubulin-Different-Phenotype (%),[2],92% and 94%
same,Total Cell Count,[2],332 and 321
same,Population Apoptotic (%),[3],26% and 62%
same,Population Fragmented Nuclei (%),[3],5%
same,Population Healthy Nuclei (%),[3],87% and 85%
same,Population Hoechst High Intensity Objects (%),[3],13% and 15%
same,Population Membrane Permeable-Phenotype (%),[3],1%
same,Population Mitochondria Different-Phenotype (%),[3],40% and 28%
same,Population Mitotic Cells (%),[3],73% and 37%
same,Population Normal (%),[3],86% and 84%
same,Population Pyknosed Nuclei (%),[3],7% and 9%
same,Population Tubulin-Different-Phenotype (%),[3],80% and 69%
same,Total Cell Count,[3],473 and 512
same,Population Apoptotic (%),[4],72% and 81%
same,Population Fragmented Nuclei (%),[4],4% and 11%
same,Population Healthy Nuclei (%),[4],89% and 80%
same,Population Hoechst High Intensity Objects (%),[4],15% and 18%
same,Population Membrane Permeable-Phenotype (%),[4],0% and 1%
same,Population Mitochondria Different-Phenotype (%),[4],34% and 45%
same,Population Mitotic Cells (%),[4],27% and 18%
same,Population Normal (%),[4],84% and 81%
same,Population Pyknosed Nuclei (%),[4],5% and 8%
same,Population Tubulin-Different-Phenotype (%),[4],80%
same,Total Cell Count,[4],438 and 393
same,Population Apoptotic (%),[5],52% and 61%
same,Population Fragmented Nuclei (%),[5],13% and 10%
same,Population Healthy Nuclei (%),[5],83% and 85%
same,Population Hoechst High Intensity Objects (%),[5],20%
same,Population Membrane Permeable-Phenotype (%),[5],4% and 2%
same,Population Mitochondria Different-Phenotype (%),[5],7% and 12%
same,Population Mitotic Cells (%),[5],47% and 38%
same,Population Normal (%),[5],79%
same,Population Pyknosed Nuclei (%),[5],2% and 3%
same,Population Tubulin-Different-Phenotype (%),[5],60% and 59%
same,Total Cell Count,[5],930 and 827
same,Population Apoptotic (%),[6],41% and 52%
same,Population Fragmented Nuclei (%),[6],11% and 14%
same,Population Healthy Nuclei (%),[6],85% and 82%
same,Population Hoechst High Intensity Objects (%),[6],14% and 18%
same,Population Membrane Permeable-Phenotype (%),[6],2% and 0%
same,Population Mitochondria Different-Phenotype (%),[6],11% and 15%
same,Population Mitotic Cells (%),[6],58% and 47%
same,Population Normal (%),[6],85% and 81%
same,Population Pyknosed Nuclei (%),[6],2% and 3%
same,Population Tubulin-Different-Phenotype (%),[6],65% and 63%
same,Total Cell Count,[6],674 and 549
